In this test the target is T1, Membrane-bound transcription factor site-1 protease (Homo sapiens, UniProt Q14703).
T1 sequence (Q14703 whole entry): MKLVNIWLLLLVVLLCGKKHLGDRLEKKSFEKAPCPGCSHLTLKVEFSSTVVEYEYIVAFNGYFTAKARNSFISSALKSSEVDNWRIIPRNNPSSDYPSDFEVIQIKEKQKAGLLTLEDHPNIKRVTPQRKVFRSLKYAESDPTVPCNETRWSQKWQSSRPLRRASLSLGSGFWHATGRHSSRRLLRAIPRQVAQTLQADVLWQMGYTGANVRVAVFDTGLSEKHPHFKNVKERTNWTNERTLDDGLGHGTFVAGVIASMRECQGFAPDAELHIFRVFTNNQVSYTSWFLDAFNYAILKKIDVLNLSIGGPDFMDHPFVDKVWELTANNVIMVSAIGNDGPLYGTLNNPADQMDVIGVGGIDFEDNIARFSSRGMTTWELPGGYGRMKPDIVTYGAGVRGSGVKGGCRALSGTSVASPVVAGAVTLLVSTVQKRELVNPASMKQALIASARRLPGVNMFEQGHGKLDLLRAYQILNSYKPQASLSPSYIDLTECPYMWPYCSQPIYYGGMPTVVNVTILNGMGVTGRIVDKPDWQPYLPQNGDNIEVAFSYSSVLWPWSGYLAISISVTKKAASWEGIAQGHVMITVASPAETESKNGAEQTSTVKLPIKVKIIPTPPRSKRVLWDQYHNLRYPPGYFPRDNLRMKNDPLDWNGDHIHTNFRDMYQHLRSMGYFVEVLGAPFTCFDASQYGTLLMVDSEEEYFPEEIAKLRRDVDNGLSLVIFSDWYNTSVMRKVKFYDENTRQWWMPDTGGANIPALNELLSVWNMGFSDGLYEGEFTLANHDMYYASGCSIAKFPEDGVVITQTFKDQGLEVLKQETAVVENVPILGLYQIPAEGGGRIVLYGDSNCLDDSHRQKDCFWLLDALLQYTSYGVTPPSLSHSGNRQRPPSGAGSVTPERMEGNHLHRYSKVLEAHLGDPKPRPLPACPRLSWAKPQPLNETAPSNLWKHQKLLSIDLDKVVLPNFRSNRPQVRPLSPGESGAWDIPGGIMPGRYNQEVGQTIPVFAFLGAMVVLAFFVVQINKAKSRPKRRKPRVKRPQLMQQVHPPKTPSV
The test is described as follows: Inhibition of human recombinant soluble Kexin isozyme 1. Put shortly:
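Recombinant soluble human SKI-1 (activity normalized to 10 pmol Abz-peptide released per µL per h, 37 °C). Only the E-form was tested, at varying concentrations, with quenched fluorogenic Abz-Q-GPC251–263-Tyx substrate in Tris/Mes/2 mM CaCl2 buffer at 37 °C. RFU (ex 320/em 420 nm) were read from 0–6 h and converted to cleavage rates. Ki came from Dixon plots at 0.1, 0.05 and 0.025 mM substrate.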

One may read the Ki as the equilibrium dissociation constant of an inhibitor or competing ligand from its target.

Each structure is given as a SMILES string.

On to `O=C(COc1ccccc1/N=N/c1ccccc1OCC(=O)N[C@@H](Cc1ccccc1)C(=O)O)N[C@@H](Cc1ccccc1)C(=O)O`, for which the Ki came out at 225 µM.
Turning to `CC(C)[C@H](NC(=O)COc1ccccc1/N=N/c1ccccc1OCC(=O)N[C@H](C(=O)OCc1ccccc1)C(C)C)C(=O)OCc1ccccc1`, the inhibition constant Ki was determined as 125 µM.
The same measure for `CC(C)[C@H](NC(=O)COc1ccccc1/N=N/c1ccccc1OCC(=O)N[C@H](C(=O)O)C(C)C)C(=O)O`: 75 µM; for `O=C(COc1ccccc1/N=N/c1ccccc1OCC(=O)N[C@@H](Cc1ccccc1)C(=O)OCc1ccccc1)N[C@@H](Cc1ccccc1)C(=O)OCc1ccccc1`: 11.8 µM.
On to `O=C(COc1ccccc1/N=N/c1ccccc1OCC(=O)N[C@@H](Cc1ccccc1)C(=O)N[C@@H](Cc1ccccc1)C(=O)O)N[C@@H](Cc1ccccc1)C(=O)N[C@@H](Cc1ccccc1)C(=O)O`, for which the Ki came out at 140 µM.
With `O=C(O)CNC(=O)COc1ccccc1/N=N/c1ccccc1OCC(=O)NCC(=O)O`, the Ki was 265 µM.

Source of the values: BindingDB's records for doi:10.1016/j.bmcl.2010.04.101 (Indian Institute of Technology, 2010).
